Data taken from ChEMBL document CHEMBL3414496, “Synthesis and biological evaluation of novel 2-heteroarylimino-1,3-thiazolidin-4-ones as potential anti-tumor agents” (Eur J Med Chem, 2015).
Activity calls are given as the source filed them. The calls are words filed in the database; no cut-off is given here.

Tests used:
[1] = tested on: HT-29; test: Induction of ROS generation in human HT-29 cells at 2.5 uM after 2 to 6 hrs by DCF-DA staining based fluorescence assay; format: functional, cell-based
Method in brief: (§1)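 HT29 cells treated two days after seeding, then loaded with 50 µM DCF-DA for 15 min at 37°C. Cells trypsinized, washed and resuspended in PBS, and 30 000 cells/sample read by flow cytometry (FL-1). Expressed as % of DMSO-treated cells; […] for 1 h served as positive control. Triplicates from three independent experiments.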

[2] = tested on: HT-29; test: Inhibition of cell growth in human HT-29 cells assessed as mitotic index ratio in presence of 1 mM ascorbic acid (reference value: 1.08 +/- 0.04); format: functional
[3] = tested on: HT-29; test: Induction of ROS generation in human HT-29 cells at 2.5 uM after 3 hrs by DCF-DA staining based fluorescence assay; format: functional, cell-based; method in brief: as §1
[4] = tested on: HT-29; test: Induction of GCL expression in human HT-29 cells at 3.8 uM after 4 hrs by Western blotting method; format: functional
Method in brief: (§2)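 HT29 whole-cell lysates in Hepes/KOH pH 7.5 with EDTA, KCl, NP40, DTT, protease inhibitors; 50 µg protein on 10–15% SDS-PAGE, nitrocellulose, overnight 4°C primary antibody (GCL 1:500, HO-1 1:1000), HRP secondary, chemiluminescence. Bands normalized to GAPDH (1:10 000), DMSO ratio set at 1.00; representative of three independent experiments.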

[5] = tested on: HT-29; test: Induction of HO1 expression in human HT-29 cells at 3.8 uM after 24 hrs by Western blotting method; format: functional; method in brief: as §2
[6] = tested on: HT-29; test: Induction of NQO1 expression in human HT-29 cells at 3.8 uM after 2 hrs by Western blotting method; format: functional
Method in brief: (§3)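 Whole-cell lysates from treated HT29 cells in pH 7.5 Hepes/KOH buffer with EDTA, KCl, Igepal, DTT and protease inhibitors. 50 µg protein run on 10-15% SDS-PAGE and transferred to nitrocellulose. Probed overnight at 4°C with anti-HO-1 (1:1 000), anti-NQO1 (1:1 000) or anti-GCL (1:500), then HRP secondary for 45 min and chemiluminescence. Bands normalized to GAPDH (1:10 000), with the DMSO ratio set to 1.00. Representative of three experiments.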

[7] = tested on: HT-29; test: Induction of HO1 expression in human HT-29 cells at 3.8 uM after 6 hrs by Western blotting method; format: functional; method in brief: as §2
[8] = tested on: HT-29; test: Induction of GCL expression in human HT-29 cells at 3.8 uM after 24 hrs by Western blotting method; format: functional; method in brief: as §2
[9] = tested on: HT-29; test: Induction of GCL expression in human HT-29 cells at 3.8 uM after 2 hrs by Western blotting method; format: functional; method in brief: as §2
[10] = tested on: HT-29; test: Induction of GCL expression in human HT-29 cells at 3.8 uM after 6 hrs by Western blotting method; format: functional; method in brief: as §2
[11] = tested on: HT-29; test: Induction of NQO1 expression in human HT-29 cells at 3.8 uM after 4 hrs by Western blotting method; format: functional; method in brief: as §3
[12] = tested on: HT-29; test: Induction of HO1 expression in human HT-29 cells at 3.8 uM after 4 hrs by Western blotting method; format: functional; method in brief: as §2
[13] = tested on: HT-29; test: Induction of HO1 expression in human HT-29 cells at 6.4 uM after 6 hrs by Western blotting method; format: functional; method in brief: as §2
[14] = tested on: HT-29; test: Induction of HO1 expression in human HT-29 cells at 6.4 uM after 24 hrs by Western blotting method; format: functional; method in brief: as §2
[15] = tested on: HT-29; test: Induction of HO1 expression in human HT-29 cells at 6.4 uM after 4 hrs by Western blotting method; format: functional; method in brief: as §2
[16] = tested on: HT-29; test: Induction of HO1 expression in human HT-29 cells at 6.4 uM after 2 hrs by Western blotting method; format: functional; method in brief: as §2
[17] = tested on: HT-29; test: Induction of NQO1 expression in human HT-29 cells at 6.4 uM after 2 hrs by Western blotting method; format: functional; method in brief: as §3
[18] = tested on: HT-29; test: Induction of GCL expression in human HT-29 cells at 6.4 uM after 2 hrs by Western blotting method; format: functional; method in brief: as §2
[19] = tested on: HT-29; test: Induction of NQO1 expression in human HT-29 cells at 6.4 uM after 4 hrs by Western blotting method; format: functional; method in brief: as §3
[20] = tested on: HT-29; test: Induction of NQO1 expression in human HT-29 cells at 6.4 uM after 24 hrs by Western blotting method; format: functional; method in brief: as §3
[21] = tested on: HT-29; test: Induction of NQO1 expression in human HT-29 cells at 6.4 uM after 6 hrs by Western blotting method; format: functional; method in brief: as §3
[22] = tested on: HT-29; test: Induction of HO1 expression in human HT-29 cells at 1.5 uM after 2 hrs by Western blotting method; format: functional; method in brief: as §2
[23] = tested on: HT-29; test: Induction of NQO1 expression in human HT-29 cells at 1.5 uM after 6 hrs by Western blotting method; format: functional; method in brief: as §3
[24] = tested on: HT-29; test: Induction of NQO1 expression in human HT-29 cells at 1.5 uM after 4 hrs by Western blotting method; format: functional; method in brief: as §3
[25] = tested on: HT-29; test: Induction of NQO1 expression in human HT-29 cells at 1.5 uM after 2 hrs by Western blotting method; format: functional; method in brief: as §3
[26] = tested on: HT-29; test: Induction of GCL expression in human HT-29 cells at 1.5 uM after 24 hrs by Western blotting method; format: functional; method in brief: as §2
[27] = tested on: HT-29; test: Induction of HO1 expression in human HT-29 cells at 1.5 uM after 24 hrs by Western blotting method; format: functional; method in brief: as §2
[28] = tested on: HT-29; test: Induction of NQO1 expression in human HT-29 cells at 1.5 uM after 24 hrs by Western blotting method; format: functional; method in brief: as §3
[29] = tested on: HT-29; test: Induction of GCL expression in human HT-29 cells at 1.5 uM after 2 hrs by Western blotting method; format: functional; method in brief: as §2
[30] = tested on: HT-29; test: Induction of HO1 expression in human HT-29 cells at 1.5 uM after 6 hrs by Western blotting method; format: functional; method in brief: as §2
[31] = tested on: HT-29; test: Induction of GCL expression in human HT-29 cells at 1.5 uM after 6 hrs by Western blotting method; format: functional; method in brief: as §2
[32] = tested on: HT-29; test: Induction of GCL expression in human HT-29 cells at 1.5 uM after 4 hrs by Western blotting method; format: functional; method in brief: as §2
[33] = tested on: HT-29; test: Induction of GCL expression in human HT-29 cells at 10 uM after 4 hrs by Western blotting method; format: functional; method in brief: as §2
[34] = tested on: HT-29; test: Induction of GCL expression in human HT-29 cells at 10 uM after 2 hrs by Western blotting method; format: functional; method in brief: as §2
[35] = tested on: HT-29; test: Induction of GCL expression in human HT-29 cells at 10 uM after 24 hrs by Western blotting method; format: functional; method in brief: as §2
[36] = tested on: HT-29; test: Induction of GCL expression in human HT-29 cells at 10 uM after 6 hrs by Western blotting method; format: functional; method in brief: as §2
[37] = tested on: HT-29; test: Induction of ROS generation in human HT-29 cells at cytotoxic IC50 level after 30 mins by DCF-DA staining based fluorescence assay; format: functional, cell-based; method in brief: as §1
[38] = tested on: HT-29; test: Induction of HO1 expression in human HT-29 cells at 10 uM after 6 hrs by Western blotting method; format: functional; method in brief: as §2
[39] = tested on: HT-29; test: Induction of NQO1 expression in human HT-29 cells at 10 uM after 4 hrs by Western blotting method; format: functional; method in brief: as §3
[40] = tested on: HT-29; test: Induction of NQO1 expression in human HT-29 cells at 10 uM after 24 hrs by Western blotting method; format: functional; method in brief: as §3
[41] = tested on: HT-29; test: Induction of HO1 expression in human HT-29 cells at 10 uM after 24 hrs by Western blotting method; format: functional; method in brief: as §2

## COc1ccc(/C=C2\S/C(=N\c3nc(-c4ccc(Cl)cc4)cs3)NC2=O)cc1
[1]
  Activity: inactive

## CN(C)c1ccc(/C=C2\S/C(=N\c3nc(-c4ccc(Cl)cc4)cs3)NC2=O)cc1
[2]
  Ratio: 0.09
[3]
  Activity: Active

## COc1ccc(/C=C2\S/C(=N\c3csc(-c4ccc(Cl)cc4)c3)NC2=O)cc1
[4]
  fold change (FC): 1.49
[5]
  fold change (FC): 1
[6]
  fold change (FC): 1.16
[7]
  fold change (FC): 1
[8]
  fold change (FC): 1.55
[9]
  fold change (FC): 1.22
[10]
  fold change (FC): 1.69
[11]
  fold change (FC): 0.87
[12]
  fold change (FC): 1

## Cc1ccc(/C=C2\S/C(=N\c3csc(-c4ccc(Cl)cc4)c3)NC2=O)cc1
[13]
  fold change (FC): 1
[14]
  fold change (FC): 1
[15]
  fold change (FC): 1
[16]
  fold change (FC): 1
[17]
  fold change (FC): 2.23
[18]
  fold change (FC): 1.93
[19]
  fold change (FC): 2.59
[20]
  fold change (FC): 1.6
[21]
  fold change (FC): 1.86

## CN(C)c1ccc(/C=C2\S/C(=N\c3csc(-c4ccc(Cl)cc4)c3)NC2=O)cc1
[22]
  fold change (FC): 1
[23]
  fold change (FC): 1.26
[24]
  fold change (FC): 1.06
[25]
  fold change (FC): 1.15
[26]
  fold change (FC): 1.52
[27]
  fold change (FC): 1
[28]
  fold change (FC): 1.07
[29]
  fold change (FC): 0.9
[30]
  fold change (FC): 1
[31]
  fold change (FC): 0.99
[32]
  fold change (FC): 0.96

## COc1ccc(/C=C2\S/C(=N\c3csc(-c4ccc(Cl)cc4)c3)NC2=O)cc1OC
[33]
  fold change (FC): 1.16
[34]
  fold change (FC): 0.96
[35]
  fold change (FC): 1.11
[36]
  fold change (FC): 1.16
[37]
  Activity: Active
[38]
  fold change (FC): 1
[39]
  fold change (FC): 1.26
[40]
  fold change (FC): 0.9
[41]
  fold change (FC): 1
